Data from ChEMBL document CHEMBL1139414, “Conformationally constrained analogues of diacylglycerol. 29. Cells sort diacylglycerol-lactone chemical zip codes to produce diverse and selective biological activities” (J Med Chem, 2008).

Target: Protein kinase C alpha type (Mus musculus, UniProt P20444)
Assay: Displacement of [3H]PDBu form mouse PKCalpha by scintillation counting
In short: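 Partially purified mouse PKCα; competition with [³H]PDBU. ID50 obtained by fitting a sigmoidal competition curve and converted to Ki = ID50/(1+L/Kd). Pure compounds tested at 6–7 concentrations; crude library compounds at a single 1 μM concentration. Triplicates per concentration, at least three experiments; mean ± SEM.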

Ki [nM]	SMILES
16.8	CC(CC(=O)OCC1(CO)C/C(=C/c2ccc(F)cc2)C(=O)O1)CC(C)(C)C (racemic)
281	COc1ccc(C(=O)OCC2(CO)C/C(=C\c3ccc([N+](=O)[O-])cc3)C(=O)O2)cc1 (racemic; form 1)
26.5	CC(C)(C)CC(=O)OCC1(CO)C/C(=C/c2ccc(Cl)cc2)C(=O)O1 (racemic)
41	CC(CC(=O)OCC1(CO)C/C(=C/c2cccc(C(F)(F)F)c2)C(=O)O1)CC(C)(C)C (racemic; form 2)
28.8	CC(C)(C)C(=O)OCC1(CO)C/C(=C\c2ccc(Cl)c(F)c2)C(=O)O1 (racemic; form 2)
9.4	CCCCC(CC)C(=O)OCC1(CO)C/C(=C/c2cccc(C(F)(F)F)c2)C(=O)O1 (racemic)
22.8	CCCCC(CC)C(=O)OCC1(CO)C/C(=C/c2ccccc2C(F)(F)F)C(=O)O1 (racemic)
492	COc1ccc(C(=O)OCC2(CO)C/C(=C/c3ccccc3)C(=O)O2)cc1 (racemic)
74.5	CCCCCCC(=O)OCC1(CO)C/C(=C/C(CC)CCCC)C(=O)O1 (racemic)
13.3	CC(CC(=O)OCC1(CO)C/C(=C/c2cccc(C(F)(F)F)c2)C(=O)O1)CC(C)(C)C (racemic; form 1)
70	CC(C)c1cc(C(C)C)c(C(=O)OCC2(CO)C/C(=C/c3ccc(C(F)(F)F)cc3)C(=O)O2)c(C(C)C)c1 (racemic)
17.4	CC(CC(=O)OCC1(CO)C/C(=C/c2ccc(F)c(Br)c2)C(=O)O1)CC(C)(C)C (racemic)
79.5	O=C1OC(CO)(COC(=O)C(c2ccccc2)c2ccccc2)C/C1=C/c1cc(C(F)(F)F)cc(C(F)(F)F)c1 (racemic)
4.89	CCCCC(CC)C(=O)OCC1(CO)C/C(=C\c2ccc(Cl)c(F)c2)C(=O)O1 (racemic; form 2)
126	CCCCCC/C=C1/CC(CO)(COC(=O)c2c(C(C)C)cc(C(C)C)cc2C(C)C)OC1=O (racemic; form 2)
47.8	Cc1ccccc1C(=O)OCC1(CO)C/C(=C/c2ccc(C(F)(F)F)cc2)C(=O)O1 (racemic)
73.4	O=C1OC(CO)(COC(=O)C(c2ccccc2)c2ccccc2)C/C1=C/c1ccc(Cl)cc1 (racemic)
89.6	CCCCCCC(=O)OCC1(CO)C/C(=C/c2ccccc2)C(=O)O1 (racemic)
89.4	O=C1OC(CO)(COC(=O)C2CCCCC2)C/C1=C/C1CCCCC1 (racemic)
66.1	CCCCC(/C=C1/CC(CO)(COC(=O)c2c(C)cc(C)cc2C)OC1=O)CC (racemic)
15.1	CCCCC(CC)C(=O)OCC1(CO)C/C(=C/c2ccc(F)cc2)C(=O)O1 (racemic)
460	CCCCC(/C=C1/CC(CO)(COC(=O)c2ccc([N+](=O)[O-])cc2)OC1=O)CC (racemic; form 1)
2.9	CCCCC(CC)C(=O)OCC1(CO)C/C(=C\c2ccc(Cl)cc2)C(=O)O1 (racemic; form 2)
108	CC(C)(C)CC(=O)OCC1(CO)C/C(=C/c2ccc(F)cc2)C(=O)O1 (racemic)
37.9	O=C1OC(CO)(COC(=O)C(c2ccccc2)c2ccccc2)C/C1=C/c1ccc(F)c(Br)c1 (racemic)
6.1	CCCCC(CC)C(=O)OCC1(CO)C/C(=C\c2ccc(F)c(Br)c2)C(=O)O1 (racemic; form 1)
103	O=C1OC(CO)(COC(=O)c2ccc(C(F)(F)F)cc2)C/C1=C/c1ccccc1 (racemic)

Ki [nM]	SMILES
2.07	CCCCC(CC)C(=O)OCC1(CO)C/C(=C\c2ccc(F)c(Br)c2)C(=O)O1 (racemic; form 2)
18.3	CCC(C(=O)OCC1(CO)C/C(=C\c2ccc(-c3ccc(C(F)(F)F)cc3)cc2)C(=O)O1)c1ccccc1 (racemic; form 2)
187	CCCCC(/C=C1/CC(CO)(COC(=O)c2ccc(C(F)(F)F)cc2)OC1=O)CC (racemic)
111	O=C1OC(CO)(COC(=O)C(c2ccccc2)c2ccccc2)C/C1=C/c1ccc(-c2ccc(C(F)(F)F)cc2)cc1 (racemic)
96	CCCCC(CC)C(=O)OCC1(CO)C/C(=C\c2ccc(N(C)C)cc2)C(=O)O1 (racemic; form 2)
88.2	CC(C)C(=O)OCC1(CO)C/C(=C/c2ccc(Cl)cc2)C(=O)O1 (racemic)
49.5	CCCCCC/C=C1/CC(CO)(COC(=O)c2ccccc2C)OC1=O (racemic)
72.4	O=C1OC(CO)(COC(=O)c2ccc(C(F)(F)F)cc2)C/C1=C/c1ccc(C(F)(F)F)cc1 (racemic)
78	CC(C)C(=O)OCC1(CO)C/C(=C/c2ccc(C(F)(F)F)cc2)C(=O)O1 (racemic)
23.2	CC(C)(C)CC(=O)OCC1(CO)C/C(=C/c2cccc(C(F)(F)F)c2)C(=O)O1 (racemic)
22.4	CC(CC(=O)OCC1(CO)C/C(=C/c2ccc(F)c(Cl)c2)C(=O)O1)CC(C)(C)C (racemic)
213	CN(C)c1ccc(/C=C2\CC(CO)(COC(=O)c3ccc([N+](=O)[O-])cc3)OC2=O)cc1 (racemic; form 1)
16.4	CCCC(CCC)C(=O)OCC1(CO)C/C(=C/c2ccc(OC(F)(F)F)cc2)C(=O)O1 (racemic)
22.5	CC(C)(C)C(=O)OCC1(CO)C/C(=C/c2ccc(OC(F)(F)F)cc2)C(=O)O1 (racemic)
41.4	CC(C)(C)CC(=O)OCC1(CO)C/C(=C/c2ccccc2C(F)(F)F)C(=O)O1 (racemic)
27.2	CC(C)(C)C(=O)OCC1(CO)C/C(=C/c2ccc(-c3ccc(C(F)(F)F)cc3)cc2)C(=O)O1 (racemic)
149	COc1ccc(/C=C2/CC(CO)(COC(=O)c3ccc(C(F)(F)F)cc3)OC2=O)cc1 (racemic)
261	COc1ccc(C(=O)OCC2(CO)C/C(=C/C3CCCCC3)C(=O)O2)cc1 (racemic)
15.5	CCCCC(CC)C(=O)OCC1(CO)C/C(=C/c2ccc(C(F)(F)F)cc2)C(=O)O1 (racemic; form 1)
73	O=C1OC(CO)(COC(=O)C(c2ccccc2)c2ccccc2)C/C1=C/c1ccc(F)c(Cl)c1 (racemic)
113	CCCCCCC(=O)OCC1(CO)C/C(=C/c2ccc(OC)cc2)C(=O)O1 (racemic)
124	CC(C)c1cc(C(C)C)c(C(=O)OCC2(CO)C/C(=C/c3ccc([N+](=O)[O-])cc3)C(=O)O2)c(C(C)C)c1 (racemic)
406	Cc1ccc(C(=O)OCC2(CO)C/C(=C/c3ccc(N(C)C)cc3)C(=O)O2)cc1 (racemic)
3.1	CCCCC(CC)C(=O)OCC1(CO)C/C(=C\c2ccc([N+](=O)[O-])cc2)C(=O)O1 (racemic)
9.3	CCCC(CCC)C(=O)OCC1(CO)C/C(=C\c2ccc(F)c(Cl)c2)C(=O)O1 (racemic; form 2)
105	O=C1OC(CO)(COC(=O)C2CCCCC2)C/C1=C/c1ccc([N+](=O)[O-])cc1 (racemic)
95	CN(C)c1ccc(C(=O)OCC2(CO)C/C(=C/c3ccc(C(F)(F)F)cc3)C(=O)O2)cc1 (racemic)

Ki [nM]	SMILES
62.7	CCCCC(/C=C1/CC(CO)(COC(=O)C(CC)CCCC)OC1=O)CC (racemic)
164	O=C1OC(CO)(COC(=O)c2ccc([N+](=O)[O-])cc2)C/C1=C/c1ccc(C(F)(F)F)cc1 (racemic)
7.9	CC(C)(C)C(=O)OCC1(CO)C/C(=C\c2ccc(Cl)c(F)c2)C(=O)O1 (racemic; form 1)
12.7	CCCCC(CC)C(=O)OCC1(CO)C/C(=C\c2ccc(Cl)cc2)C(=O)O1 (racemic; form 1)
27.3	CCCC(CCC)C(=O)OCC1(CO)C/C(=C/c2cc(C(F)(F)F)cc(C(F)(F)F)c2)C(=O)O1 (racemic)
660	CC(C)c1cc(C(C)C)c(C(=O)OCC2(CO)C/C(=C/c3ccc(N(C)C)cc3)C(=O)O2)c(C(C)C)c1 (racemic)
203	O=C1OC(CO)(COC(=O)c2ccccc2)C/C1=C/C1CCCCC1 (racemic)
160	CC(C)c1cc(C(C)C)c(C(=O)OCC2(CO)C/C(=C/c3ccccc3)C(=O)O2)c(C(C)C)c1 (racemic)
29.6	CCCC(CCC)C(=O)OCC1(CO)C/C(=C/c2ccccc2C(F)(F)F)C(=O)O1 (racemic)
119	COc1ccc(/C=C2\CC(CO)(COC(=O)c3c(C)cc(C)cc3C)OC2=O)cc1 (racemic; form 2)
37.5	Cc1cc(C)c(C(=O)OCC2(CO)C/C(=C/c3ccc([N+](=O)[O-])cc3)C(=O)O2)c(C)c1 (racemic)
1080	CN(C)c1ccc(C(=O)OCC2(CO)C/C(=C/c3ccc([N+](=O)[O-])cc3)C(=O)O2)cc1 (racemic)
171	Cc1ccccc1C(=O)OCC1(CO)C/C(=C/c2ccc([N+](=O)[O-])cc2)C(=O)O1 (racemic)
299	COc1ccc(/C=C2/CC(CO)(COC(=O)c3ccccc3)OC2=O)cc1 (racemic)
17.1	CCCC(CCC)C(=O)OCC1(CO)C/C(=C\c2ccc(F)cc2)C(=O)O1 (racemic; form 2)
2.66	CCCC(CCC)C(=O)OCC1(CO)C/C(=C\c2ccc(F)c(Br)c2)C(=O)O1 (racemic; form 2)
30.2	CCC(C(=O)OCC1(CO)C/C(=C/c2cccc(C(F)(F)F)c2)C(=O)O1)c1ccccc1 (racemic)
146	CCCCCC/C=C1/CC(CO)(COC(=O)c2ccc([N+](=O)[O-])cc2)OC1=O (racemic)
332	COc1ccc(/C=C2\CC(CO)(COC(=O)c3ccc(OC)cc3)OC2=O)cc1 (racemic; form 2)
29.4	CC(C)(C)C(=O)OCC1(CO)C/C(=C/c2ccc(Cl)cc2)C(=O)O1 (racemic)
50.2	CC(C)(C)CC(=O)OCC1(CO)C/C(=C/c2ccc(Br)cc2)C(=O)O1 (racemic)
30.2	CCCCC(CC)C(=O)OCC1(CO)C/C(=C/C2CCCCC2)C(=O)O1 (racemic)
426	O=C1OC(CO)(COC(=O)c2ccc([N+](=O)[O-])cc2)C/C1=C/C1CCCCC1 (racemic)
22.3	CCC(C(=O)OCC1(CO)C/C(=C/c2ccc(F)c(Br)c2)C(=O)O1)c1ccccc1 (racemic)
103	COc1ccc(C(=O)OCC2(CO)C/C(=C\c3ccc([N+](=O)[O-])cc3)C(=O)O2)cc1 (racemic; form 2)
362	CN(C)c1ccc(C(=O)OCC2(CO)C/C(=C\c3ccc([N+](=O)[O-])cc3)C(=O)O2)cc1 (racemic; form 2)
